Test results as given in the RNAGym collection of RNA variant scans (doi:10.1002/anie.201605470).

B1: Osa-1-4 twister ribozyme (parent)
chain: CCGCCUAACACUGCCAAUGCCGGUCCCAAGCCCGGAUAAAAGUGGAGGGGGCGG

Variants of: B1
Test: self-cleavage, relative activity (ratio to wild type); higher = more cleavage; co-transcriptional
Method in brief: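 Relative activity is the fraction cleaved divided by that of the wild-type ribozyme. The library came from a DNA template for a 54-nucleotide Oryza sativa twister ribozyme, doped at the 48 positions downstream of the cleavage site with 97 % wild-type base and 1 % of each other base. After 2 h of in vitro transcription at 37 °C with co-transcriptional self-cleavage, the RNA was reverse-transcribed with a template-switching oligonucleotide, amplified by PCR and deep-sequenced, and reads with or without upstream sequence gave the cleavage status.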

Row | Variant | self-cleavage
1 | CCGCCUAACACUGCCAAUGCCGGUCCCAAGCCCGGAUGAAAGUGGUGGGGGCGG | 0.07
2 | CCGCCUAACACUGCCAAUGCCGGUCCCAAGCCCGGAUGAAAGUGGGGGGGGCGG | 0.08
3 | CCGCCUAACACUGCCAAUGCCGGUCCCAAGCCCGGAUGAAAGUGGCGGGGGCGG | 0.08
4 | CCGCCUAACAGUGCCAAUGCCGGUCCCAAGCCCGGAUGAAAGUGGAGGGGGCGG | 0.68
5 | CCGCCUAACAAUGCCAAUGCCGGUCCCAAGCCCGGAUGAAAGUGGAGGGGGCGG | 0.8
6 | CCGCCUAACAUUGCCAAUGCCGGUCCCAAGCCCGGAUGAAAGUGGAGGGGGCGG | 0.94
7 | CCGCCUAACACUGCCAAUGCCGGUCCCAAGCCAGGAUGAAAGUGGAGGGGGCGG | 0.11
8 | CCGCCUAACACUGCCAAUGCCGGUCCCAAGCCUGGAUGAAAGUGGAGGGGGCGG | 0.78
9 | CCGCCUAACACUGCCAAUGCCGGUCCCAAGCCGGGAUGAAAGUGGAGGGGGCGG | 0.07
10 | CCGCCUAUCACUGCCAAUGCCGGUCCCAAGCCCGGAUGAAAGUGGAGGGGGCGG | 0.27
11 | CCGCCUAGCACUGCCAAUGCCGGUCCCAAGCCCGGAUGAAAGUGGAGGGGGCGG | 0.55
12 | CCGCCUACCACUGCCAAUGCCGGUCCCAAGCCCGGAUGAAAGUGGAGGGGGCGG | 0.07
13 | CCGCCUAACACUGCCAAUGCCGGUCCCAAGCCCGGAUGAGAGUGGAGGGGGCGG | 0.6
14 | CCGCCUAACACUGCCAAUGCCGGUCCCAAGCCCGGAUGAUAGUGGAGGGGGCGG | 0.32
15 | CCGCCUAACACUGCCAAUGCCGGUCCCAAGCCCGGAUGACAGUGGAGGGGGCGG | 0.07
16 | CCGCCUAACACUGCCAAUGCCGGUCCCAAGCCCGGAACAAAGUGGAGGGGGCGG | 1.05
17 | CCGCCUAACACUGCCAAUGCCGGUCCCAAGCCCGGAGCAAAGUGGAGGGGGCGG | 0.99
18 | CCGCCUAACACUGCCAAUGCCGGUCCCAAGCCCGGACCAAAGUGGAGGGGGCGG | 1
19 | CCGCCUAACACUGCCAAUGCCGGUCACAAGCCCGGAUGAAAGUGGAGGGGGCGG | 0.06
20 | CCGCCUAACACUGCCAAUGCCGGUCUCAAGCCCGGAUGAAAGUGGAGGGGGCGG | 0.85
21 | CCGCCUAACACUGCCAAUGCCGGUCGCAAGCCCGGAUGAAAGUGGAGGGGGCGG | 0.14
22 | CCGCCUAACACUGCCAAUGCCGGUCCCAAGCCCGGAUCAAAGUGCAGGGGGCGG | 0.05
23 | CCGCCUAACACUGCCAAUGCCGGUCCCAAGCCCGGAUCAAAGUGUAGGGGGCGG | 0.1
24 | CCGCCUAACACUGCCAAUGCCGGUCCCAAGCCCGGAUCAAAGUGAAGGGGGCGG | 0.32
25 | CCGCCUAACACUGCCAAUGCCGGUCCCAAGCCCGGAUCAAAGUGGAGGGGGCAG | 0.84

Row | Variant | self-cleavage
26 | CCGCCUAACACUGCCAAUGCCGGUCCCAAGCCCGGAUCAAAGUGGAGGGGGCCG | 0.08
27 | CCGCCUAACACUGCCAAUGCCGGUCCCAAGCCCGGAUCAAAGUGGAGGGGGCUG | 0.24
28 | CCGCCUAACACUGCCAAUGCCGGUCCUAAGCCCGGAUGAAAGUGGAGGGGGCGG | 0.18
29 | CCGCCUAACACUGCCAAUGCCGGUCCAAAGCCCGGAUGAAAGUGGAGGGGGCGG | 0.16
30 | CCGCCUAACACUGCCAAUGCCGGUCCGAAGCCCGGAUGAAAGUGGAGGGGGCGG | 0.09
31 | CCGCCUAACACUGCCAAUGCCGGUCCCAAGCCCGGAUGAAAGUGGAGGGGGCGG | 1.01
32 | CCGCCUAACACUGCCAAUGCCGGUCCCAAGCCCGGAUGAAAGUGGAGGGGGGGG | 0.96
33 | CCGCCUAACACUGCCAAUGCCGGUCCCAAGCCCGGAUGAAAGUGGAGGGGGAGG | 1.02
34 | CCGCCUAACACUGCCAAUGCCGGUCCCAAGCCCGGAUGCAAGUGGAGGGGGCGG | 0.97
35 | CCGCCUAACACUGCCAAUGCCGGUCCCAAGCCCGGAUGGAAGUGGAGGGGGCGG | 0.4
36 | CCGCCUAACACUGCCAAUGCCGGUCCCAAGCCCGGAUGUAAGUGGAGGGGGCGG | 0.98
37 | CCGCCUAACACUGCCAAUGCGGGUCCCAAGCCCGGAUGAAAGUGGAGGGGGCGG | 0.08
38 | CCGCCUAACACUGCCAAUGCUGGUCCCAAGCCCGGAUGAAAGUGGAGGGGGCGG | 1.01
39 | CCGCCUAACACUGCCAAUGCAGGUCCCAAGCCCGGAUGAAAGUGGAGGGGGCGG | 0.78
40 | CCGCCUAACACUGCCAAUGCCGGUACCAAGCCCGGAUGAAAGUGGAGGGGGCGG | 0.09
41 | CCGCCUAACACUGCCAAUGCCGGUGCCAAGCCCGGAUGAAAGUGGAGGGGGCGG | 0.11
42 | CCGCCUAACACUGCCAAUGCCGGUUCCAAGCCCGGAUGAAAGUGGAGGGGGCGG | 0.78
43 | CCGCCUAACACUGCCAAUGCCGGUCCCAAGCCCGGAUCAAAGUUGAGGGGGCGG | 0.93
44 | CCGCCUAACACUGCCAAUGCCGGUCCCAAGCGCGGAUGAAAGUGGAGGGGGCGG | 0.18
45 | CCGCCUAACACUGCCAAUGCCGGUCCCAAGCACGGAUGAAAGUGGAGGGGGCGG | 0.09
46 | CCGCCUAACACUGCCAAUGCCGGUCCCAAGCUCGGAUGAAAGUGGAGGGGGCGG | 0.12
47 | CCGCCUAACACUGCCAAUGCCGGUCCCAAGCCCGGAUCAAAGUGGAGGGAGCGG | 0.75
48 | CCGCCUAACACUGCCAAUGCCGGUCCCAAGCCCGGAUCAAAGUGGAGGGUGCGG | 1.04
49 | CCGCCUAACACUGCCAAUGCCGGUCCCAAGCCCGGAUCAAAGUGGAGGGCGCGG | 1.01
